Where “and” joins values, the source holds several entries; their conditions need not be identical. Equal values may be shown once.
What was measured:
Acanthocheilonema viteae = assay: Macrofilarial reduction at 100 mg/kg dosage by subcutaneous administration for a period of 5 days against Acanthocheilonema viteae; format: functional
Outline: (§1)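 Jirds doubly infected with A. viteae and B. pahangi were dosed subcutaneously once daily on five successive days. Each series included a flubendazole positive control at 2.0 mg/day for 5 days. Jirds were killed 56 days later and worms of each species counted. Worm percentage was compared with untreated negative controls, and ≥60% reduction was scored as active.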

Brugia pahangi = assay: Macrofilarial reduction at 100 mg/kg dosage by subcutaneous administration for a period of 5 days against Brugia pahangi; format: functional; outline: as §1
Meriones unguiculatus [1] = assay: Compound was tested for macrofilarial reduction at 100 mg/kg dosage by subcutaneous administration for a period of 5 days against Acanthocheilonema viteae (Acanthocheilonema viteae); Toxic; format: functional, organism-based; set-up: dose 100 mg/kg; outline: as §1
Meriones unguiculatus [2] = assay: Compound was tested for macrofilarial reduction at 100 mg/kg dosage by subcutaneous administration for a period of 5 days against Brugia pahangi (Brugia pahangi); Toxic; format: functional, organism-based; set-up: dose 100 mg/kg; outline: as §1
Meriones unguiculatus [3] = assay: Compound was tested for macrofilarial reduction at 3.12 mg/kg dosage by subcutaneous administration for a period of 5 days against Acanthocheilonema viteae (Acanthocheilonema viteae); format: functional; outline: as §1
Meriones unguiculatus [4] = assay: Compound was tested for macrofilarial reduction at 3.12 mg/kg dosage by subcutaneous administration for a period of 5 days against Brugia pahangi (Brugia pahangi).; format: functional; outline: as §1
[5] = Compound was tested for macrofilarial reduction at 12.5 mg/kg dosage by subcutaneous administration for a period of 5 days against Acanthocheilonema viteae (Acanthocheilonema viteae); format: functional, Meriones unguiculatus; outline: as §1
Meriones unguiculatus [6] = assay: Compound was tested for macrofilarial reduction at 12.5 mg/kg dosage by subcutaneous administration for a period of 5 days against Brugia pahangi (Brugia pahangi).; format: functional; outline: as §1
Meriones unguiculatus [7] = assay: Compound was tested for macrofilarial reduction at 100 mg/kg dosage by subcutaneous administration for a period of 5 days against Acanthocheilonema viteae (Acanthocheilonema viteae) * Toxicity noted at this dosage; format: functional; outline: as §1
Meriones unguiculatus [8] = assay: Compound was tested for macrofilarial reduction at 100 mg/kg dosage by subcutaneous administration for a period of 5 days against Brugia pahangi (Brugia pahangi). * Toxicity noted at this dosage; format: functional; outline: as §1
Meriones unguiculatus [9] = assay: Compound was tested for macrofilarial reduction at 6.25 mg/kg dosage by subcutaneous administration for a period of 5 days against Acanthocheilonema viteae (Acanthocheilonema viteae); format: functional; outline: as §1
Meriones unguiculatus [10] = assay: Compound was tested for macrofilarial reduction at 75 mg/kg dosage by subcutaneous administration for a period of 5 days against Acanthocheilonema viteae (Acanthocheilonema viteae); format: functional; outline: as §1
Meriones unguiculatus [11] = assay: Compound was tested for macrofilarial reduction at 75 mg/kg dosage by subcutaneous administration for a period of 5 days against Brugia pahangi (Brugia pahangi).; format: functional; outline: as §1
Meriones unguiculatus [12] = assay: Compound was tested for macrofilarial reduction at 1.56 mg/kg dosage by subcutaneous administration for a period of 5 days against Acanthocheilonema viteae (Acanthocheilonema viteae); format: functional; outline: as §1
Meriones unguiculatus [13] = assay: Compound was tested for macrofilarial reduction at 1.56 mg/kg dosage by subcutaneous administration for a period of 5 days against Brugia pahangi (Brugia pahangi).; format: functional; outline: as §1
Meriones unguiculatus [14] = assay: Compound was tested for macrofilarial reduction at 25 mg/kg dosage by subcutaneous administration for a period of 5 days against Brugia pahangi (Brugia pahangi).; format: functional; outline: as §1
Meriones unguiculatus [15] = assay: Compound was tested for macrofilarial reduction at 50 mg/kg dosage by subcutaneous administration for a period of 5 days against Acanthocheilonema viteae (Acanthocheilonema viteae); format: functional; outline: as §1
Meriones unguiculatus [16] = assay: Compound was tested for macrofilarial reduction at 50 mg/kg dosage by subcutaneous administration for a period of 5 days against Brugia pahangi (Brugia pahangi).; format: functional; outline: as §1
Meriones unguiculatus [17] = assay: Compound was tested for macrofilarial reduction at 25 mg/kg dosage by subcutaneous administration for a period of 5 days against Acanthocheilonema viteae (Acanthocheilonema viteae); format: functional; outline: as §1
Meriones unguiculatus [18] = assay: Compound was tested for macrofilarial reduction at 6.25 mg/kg dosage by subcutaneous administration for a period of 5 days against Brugia pahangi (Brugia pahangi).; format: functional; outline: as §1

| Structure (SMILES) | Reduction (Acanthocheilonema viteae) | Reduction (Brugia pahangi) | also measured |
| --- | --- | --- | --- |
| c1ccn2cc(-c3ccc(C4=NCCCN4)cc3)nc2c1 | 0% | 0% | – |
| C(=C\c1cn2cc(C3=NCCN3)ccc2n1)/c1ccc(C2=NCCN2)cc1 | – | – | Reduction (Meriones unguiculatus [1]): Toxic; Reduction (Meriones unguiculatus [2]): Toxic |
| C(=Cc1ccc(-c2cn3ccccc3n2)cc1)C1=NCCS1 | 0% | 0% | – |
| C(=NNc1ccccn1)c1ccc(-c2cn3cc(C=NNc4ccccn4)ccc3n2)cc1 | 0% | 0% | – |
| N=C(c1ccc2nc(-c3ccccc3)cn2c1)N1CCOCC1 | 0% | 12% | – |
| C(=NNC1=NCCN1)c1ccc(/C=C/c2cn3cc(C=NNC4=NCCN4)ccc3n2)cc1 | 24% | 4% | – |
| Nc1ccc(C(=O)NN=Cc2ccc(-c3cn4cc(C=NNC(=O)c5ccc(N)cc5)ccc4n3)cc2)cc1 | 0% | 8% | – |
| C(=NNC1=NCCCN1)c1ccc2nc(-c3ccccc3)cn2c1 | 30% | 0% | – |
| C(=Cc1ccc(-c2cn3ccccc3n2)cc1)C1=NCCN1 | 28% | 18% | – |
| N=C(c1ccc(-c2cn3ccccc3n2)cc1)N1CCCCC1 | 0% | 15% | – |
| N=C(c1ccc(-c2cn3cc(C(=N)N4CCCC4)ccc3n2)cc1)N1CCCC1 | – | – | Reduction (Meriones unguiculatus [3]): 39%; Reduction (Meriones unguiculatus [4]): 0% |
| C(=NNC1=NCCS1)c1ccc(-c2cn3cc(C=NNC4=NCCS4)ccc3n2)cc1 | 0% | 38% | – |
| N=C(c1ccc(/C=C/c2cn3cc(C(=N)N4CCCC4)ccc3n2)cc1)N1CCCC1 | – | – | Reduction (Meriones unguiculatus [1]): Toxic; Reduction (Meriones unguiculatus [2]): Toxic |
| c1ccc(-c2cn3cc(C4=NCCN4)ccc3n2)cc1 | 0% | 42% | – |
| N=C(/C=C/c1ccc(-c2cn3cc(/C=C/C(=N)N4CCOCC4)ccc3n2)cc1)N1CCOCC1 | – | – | Reduction [5]: 50%; Reduction (Meriones unguiculatus [6]): 0% |
| N=C(NN=C/C=C/c1ccc(-c2cn3cc(/C=C/C=NNC(=N)N4CCCC4)ccc3n2)cc1)N1CCCC1 | – | – | Reduction [5]: 50%; Reduction (Meriones unguiculatus [6]): 38% |
| Cc1ccc(S(=O)(=O)NN=Cc2ccc(-c3cn4cc(C=NNS(=O)(=O)c5ccc(C)cc5)ccc4n3)cc2)cc1 | 0% | 16% | – |
| c1cc(-c2cn3cc(C4=NCCN4)ccc3n2)ccc1C1=NCCN1 | 0% | 35% | – |
| N=C(NN=Cc1ccc(-c2cn3cc(C=NNC(=N)N4CCCC4)ccc3n2)cc1)N1CCCC1 | 60% | 0% | Reduction (Meriones unguiculatus [7]): 73%; Reduction (Meriones unguiculatus [8]): 0% |
| C(=Cc1ccc(-c2cn3cc(C=CC4=NCCS4)ccc3n2)cc1)C1=NCCS1 | 0% | 0% | – |
| N=C(NN=Cc1ccc(-c2cn3ccccc3n2)cc1)N1CCCC1 | 47% | 0% | – |

| Structure (SMILES) | Reduction (Acanthocheilonema viteae) | Reduction (Brugia pahangi) | also measured |
| --- | --- | --- | --- |
| C(=NNC1=NCCCN1)c1ccc(-c2cn3cc(C=NNC4=NCCCN4)ccc3n2)cc1 | 100% | – | Reduction (Meriones unguiculatus [9]; 6.25 mg/kg): 100% and 75%; Reduction (Meriones unguiculatus [10]): 100%; Reduction (Meriones unguiculatus [11]): 0%; Reduction (Meriones unguiculatus [12]): 73%; Reduction (Meriones unguiculatus [13]): 16%; Reduction (Brugia pahangi; 100 mg/kg): 9% and 0%; Reduction ([5]; 12.5 mg/kg): 100% and 64%; Reduction (Meriones unguiculatus [14]): 0%; Reduction (Meriones unguiculatus [3]): 88%; Reduction (Meriones unguiculatus [4]): 11%; Reduction (Meriones unguiculatus [15]): 100%; Reduction (Meriones unguiculatus [16]): 0% |
| C(/C=C/c1ccc(-c2cn3cc(/C=C/C=NNC4=NCCCN4)ccc3n2)cc1)=NNC1=NCCCN1 | – | – | Reduction (Acanthocheilonema viteae; 100 mg/kg): 100% and 64%; Reduction [5]: 50%; Reduction (Meriones unguiculatus [6]): 38%; Reduction (Meriones unguiculatus [17]): 73%; Reduction (Meriones unguiculatus [14]): 13%; Reduction (Meriones unguiculatus [15]): 100%; Reduction (Meriones unguiculatus [16]): 38% |
| N=C(c1ccc(-c2cn3ccccc3n2)cc1)N1CCCC1 | 0% | 36% | – |
| C(=NNC1=NCCCN1)c1ccc(/C=C/c2cn3cc(C=NNC4=NCCCN4)ccc3n2)cc1 | 100% | 32% | – |
| C(=NNC1=NCCCN1)c1ccc2nc(C=NNC3=NCCCN3)cn2c1 | 0% | 5% | – |
| N=C(NN=Cc1ccc2nc(C=NNC(=N)N3CCCC3)cn2c1)N1CCCC1 | 0% | 5% | – |
| N=C(NN=Cc1ccc(-c2cn3ccccc3n2)cc1)N1CCOCC1 | 0% | 12% | – |
| CN1CCN(C(=N)/C=C/c2ccc(-c3cn4cc(/C=C/C(=N)N5CCN(C)CC5)ccc4n3)cc2)CC1 | – | – | Reduction [5]: 57%; Reduction (Meriones unguiculatus [6]): 0% |
| C(=NNC1=NCCCN1)c1ccc(-c2cn3ccccc3n2)cc1 | 0% | 0% | – |
| C(/C=C/c1ccc(-c2cn3cc(/C=C/C=NNC4=NCCN4)ccc3n2)cc1)=NNC1=NCCN1 | 71% | 18% | – |
| C(=NNC1=NCCN1)c1ccc(-c2cn3ccccc3n2)cc1 | 60% | 0% | – |
| CC(C)NC(=N)NN=Cc1ccc(-c2cn3cc(C=NNC(=N)NC(C)C)ccc3n2)cc1 | 100% | 32% | – |
| N=C(c1ccc(-c2cn3ccccc3n2)cc1)N1CCOCC1 | 0% | 29% | – |
| CC(C)NC(=N)c1ccc(/C=C/c2cn3cc(C(=N)NC(C)C)ccc3n2)cc1 | – | – | Reduction (Meriones unguiculatus [1]): Toxic; Reduction (Meriones unguiculatus [2]): Toxic |
| N=C(/C=C/c1ccc(-c2cn3cc(/C=C/C(=N)N4CCCC4)ccc3n2)cc1)N1CCCC1 | – | – | Reduction (Meriones unguiculatus [9]): 72%; Reduction (Meriones unguiculatus [18]): 0% |
| c1ccn2cc(-c3ccc(C4=NCCN4)cc3)nc2c1 | 20% | 8% | – |
| C(=NNC1=NCCN1)c1ccc2nc(-c3ccccc3)cn2c1 | 20% | 0% | – |
| C(=NNC1=NCCN1)c1ccc2nc(C=NNC3=NCCN3)cn2c1 | 5% | 5% | – |
| N=C(c1ccc2nc(-c3ccccc3)cn2c1)N1CCCC1 | – | – | Reduction (Acanthocheilonema viteae; 100 mg/kg): 60% and 27%; Reduction (Brugia pahangi; 100 mg/kg): 25% and 0% |
| C(=NNC1=NCCC1)c1ccc(-c2cn3cc(C=NNC4=NCCC4)ccc3n2)cc1 | 24% | 5% | – |
| C(=NNC1=NCCN1)c1ccc(-c2cn3cc(C=NNC4=NCCN4)ccc3n2)cc1 | – | – | Reduction (Acanthocheilonema viteae; 100 mg/kg): 100% and 78%; Reduction (Brugia pahangi; 100 mg/kg): 18% and 11%; Reduction [5]: 82%; Reduction (Meriones unguiculatus [6]): 0%; Reduction (Meriones unguiculatus [17]; 25 mg/kg): 82% and 73%; Reduction (Meriones unguiculatus [15]): 100%; Reduction (Meriones unguiculatus [16]): 0% |

Source: ChEMBL document CHEMBL1131159, “Bis-cationic heteroaromatics as macrofilaricides: synthesis of bis-amidine and bis-guanylhydrazone derivatives of substituted imidazo[1,2-a]pyridines” (1998)
